From ChEMBL document CHEMBL3232791, “Synthesis and antibacterial evaluation of amino acid-antibiotic conjugates” (2014)

Experiments:
Format in all cases: functional
Staphylococcus aureus [1] = test: Antibacterial activity against Staphylococcus aureus RN4220 assessed as growth inhibition at 300 ug/ml after 16 hrs by spectrophotometric analysis; conditions: RN4220, 16 h, read-out: GI
Method in brief: (§1)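 Growth inhibition read as OD600 on 300 µL culture samples, with untreated control cultures taken as maximum growth. Percent inhibition = (OD600 control − OD600 treated) × 100 / OD600 control. Parent antibiotics and their conjugates were run in parallel at three concentrations per compound, in biological duplicate.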

Escherichia coli [2] = test: Antibacterial activity against Escherichia coli DH5alpha assessed as growth inhibition at 75 ug/ml after 16 hrs by spectrophotometric method; conditions: DH5[alpha], read-out: GI; method in brief: as §1
Staphylococcus aureus [3] = test: Antibacterial activity against Staphylococcus aureus RN4220 assessed as growth inhibition at 150 ug/ml after 16 hrs by spectrophotometric analysis; conditions: RN4220, 16 h, read-out: GI; method in brief: as §1
Escherichia coli [4] = test: Antibacterial activity against Escherichia coli DH5alpha assessed as growth inhibition at 50 ug/ml after 16 hrs by spectrophotometric method; conditions: DH5[alpha], read-out: GI; method in brief: as §1
Staphylococcus aureus [5] = test: Antibacterial activity against Staphylococcus aureus RN4220 assessed as growth inhibition at 75 ug/ml after 16 hrs by spectrophotometric analysis; conditions: RN4220, 16 h, read-out: GI; method in brief: as §1
Escherichia coli [6] = test: Antibacterial activity against Escherichia coli DH5alpha assessed as growth inhibition at 100 ug/ml after 16 hrs by spectrophotometric method; conditions: DH5[alpha], read-out: GI; method in brief: as §1
Staphylococcus aureus [7] = test: Antibacterial activity against Staphylococcus aureus RN4220 assessed as growth inhibition at 200 ug/ml after 16 hrs by spectrophotometric analysis; conditions: RN4220, 16 h, read-out: GI; method in brief: as §1
Staphylococcus aureus [8] = test: Antibacterial activity against Staphylococcus aureus RN4220 assessed as growth inhibition at 100 ug/ml after 16 hrs by spectrophotometric analysis; conditions: RN4220, 16 h, read-out: GI; method in brief: as §1
Escherichia coli [9] = test: Antibacterial activity against Escherichia coli DH5alpha assessed as growth inhibition at 5 ug/ml after 16 hrs by spectrophotometric method; conditions: DH5[alpha], read-out: GI; method in brief: as §1
Bacillus subtilis [10] = test: Antibacterial activity against Bacillus subtilis 168 assessed as growth inhibition at 10 ug/ml after 16 hrs by spectrophotometric analysis; conditions: subsp. subtilis str. 168, 16 h, read-out: GI; method in brief: as §1
Escherichia coli [11] = test: Antibacterial activity against Escherichia coli DH5alpha assessed as growth inhibition at 2.5 ug/ml after 16 hrs by spectrophotometric method; conditions: DH5[alpha], read-out: GI; method in brief: as §1
Bacillus subtilis [12] = test: Antibacterial activity against Bacillus subtilis 168 assessed as growth inhibition at 20 ug/ml after 16 hrs by spectrophotometric analysis; conditions: subsp. subtilis str. 168, 16 h, read-out: GI; method in brief: as §1
Staphylococcus aureus [13] = test: Antibacterial activity against Staphylococcus aureus RN4220 assessed as growth inhibition at 50 ug/ml after 16 hrs by spectrophotometric analysis; conditions: RN4220, 16 h, read-out: GI; method in brief: as §1
Escherichia coli [14] = test: Antibacterial activity against Escherichia coli DH5alpha assessed as growth inhibition at 10 ug/ml after 16 hrs by spectrophotometric method; conditions: DH5[alpha], read-out: GI; method in brief: as §1
Bacillus subtilis [15] = test: Antibacterial activity against Bacillus subtilis 168 assessed as growth inhibition at 40 ug/ml after 16 hrs by spectrophotometric analysis; conditions: subsp. subtilis str. 168, 16 h, read-out: GI; method in brief: as §1
Escherichia coli [16] = test: Antibacterial activity against Escherichia coli DH5alpha assessed as growth inhibition at 40 ug/ml after 16 hrs by spectrophotometric method; conditions: DH5[alpha], read-out: GI; method in brief: as §1
Staphylococcus aureus [17] = test: Antibacterial activity against Staphylococcus aureus RN4220 assessed as growth inhibition at 120 ug/ml after 16 hrs by spectrophotometric analysis; conditions: RN4220, 16 h, read-out: GI; method in brief: as §1
Staphylococcus aureus [18] = test: Antibacterial activity against Staphylococcus aureus RN4220 assessed as growth inhibition at 240 ug/ml after 16 hrs by spectrophotometric analysis; conditions: RN4220, 16 h, read-out: GI; method in brief: as §1
Staphylococcus aureus [19] = test: Antibacterial activity against Staphylococcus aureus RN4220 assessed as growth inhibition at 60 ug/ml after 16 hrs by spectrophotometric analysis; conditions: RN4220, 16 h, read-out: GI; method in brief: as §1

Cc1ncc([N+](=O)[O-])n1CCOC(=O)CNC(=O)OCc1ccccc1
inhibition of growth at 300 µg/mL (Staphylococcus aureus [1]): 23.6%
inhibition of growth at 75 µg/mL (Escherichia coli [2]): 1.61%
inhibition of growth at 150 µg/mL (Staphylococcus aureus [3]): 23.5%
inhibition of growth at 50 µg/mL (Escherichia coli [4]): 8.23%
inhibition of growth at 75 µg/mL (Staphylococcus aureus [5]): 0.33%
inhibition of growth at 100 µg/mL (Escherichia coli [6]): 6.59%

Cc1ncc([N+](=O)[O-])n1CCOC(=O)[C@@H](NC(=O)OCc1ccccc1)C(C)C
inhibition of growth at 300 µg/mL (Staphylococcus aureus [1]): 13.7%
inhibition of growth at 75 µg/mL (Escherichia coli [2]): 3.26%
inhibition of growth at 150 µg/mL (Staphylococcus aureus [3]): -7.76%
inhibition of growth at 50 µg/mL (Escherichia coli [4]): 3.28%
inhibition of growth at 75 µg/mL (Staphylococcus aureus [5]): -7.76%
inhibition of growth at 100 µg/mL (Escherichia coli [6]): 4.47%

CCn1cc(C(=O)O)c(=O)c2cnc(N3CCNCC3)nc21 [PIPEMIDIC ACID]
inhibition of growth at 200 µg/mL (Staphylococcus aureus [7]): 61.8%
inhibition of growth at 100 µg/mL (Staphylococcus aureus [8]): 44.4%
inhibition of growth at 5 µg/mL (Escherichia coli [9]): -9.68%
inhibition of growth at 10 µg/mL (Bacillus subtilis [10]): 18.2%
inhibition of growth at 2.5 µg/mL (Escherichia coli [11]): -13%
inhibition of growth at 20 µg/mL (Bacillus subtilis [12]): 26%
inhibition of growth at 50 µg/mL (Staphylococcus aureus [13]): 26.2%
inhibition of growth at 10 µg/mL (Escherichia coli [14]): 7.89%
inhibition of growth at 40 µg/mL (Bacillus subtilis [15]): 79.8%

CCn1cc(C(=O)O)c(=O)c2cnc(N3CCN(C(=O)[C@H](Cc4ccccc4)NC(=O)OCc4ccccc4)CC3)nc21
inhibition of growth at 200 µg/mL (Staphylococcus aureus [7]): 72.9%
inhibition of growth at 100 µg/mL (Staphylococcus aureus [8]): 60.1%
inhibition of growth at 5 µg/mL (Escherichia coli [9]): -6.38%
inhibition of growth at 10 µg/mL (Bacillus subtilis [10]): 6.09%
inhibition of growth at 2.5 µg/mL (Escherichia coli [11]): -11.5%
inhibition of growth at 20 µg/mL (Bacillus subtilis [12]): 13.8%
inhibition of growth at 50 µg/mL (Staphylococcus aureus [13]): 49.6%
inhibition of growth at 10 µg/mL (Escherichia coli [14]): 9.45%
inhibition of growth at 40 µg/mL (Bacillus subtilis [15]): 77%

C[C@H](NC(=O)OCc1ccccc1)C(=O)Nc1ccc(S(=O)(=O)Nc2ncccn2)cc1
inhibition of growth at 40 µg/mL (Escherichia coli [16]): 2.13%
inhibition of growth at 75 µg/mL (Escherichia coli [2]): -0.65%
inhibition of growth at 120 µg/mL (Staphylococcus aureus [17]): -9.38%
inhibition of growth at 240 µg/mL (Staphylococcus aureus [18]): 1.07%
inhibition of growth at 60 µg/mL (Staphylococcus aureus [19]): -9.96%
inhibition of growth at 50 µg/mL (Escherichia coli [4]): -0.61%

CCn1cc(C(=O)O)c(=O)c2cnc(N3CCN(C(=O)CNC(=O)OCc4ccccc4)CC3)nc21
inhibition of growth at 200 µg/mL (Staphylococcus aureus [7]): 57.4%
inhibition of growth at 100 µg/mL (Staphylococcus aureus [8]): 52.2%
inhibition of growth at 5 µg/mL (Escherichia coli [9]): -11.1%
inhibition of growth at 10 µg/mL (Bacillus subtilis [10]): 88.2%
inhibition of growth at 2.5 µg/mL (Escherichia coli [11]): -13.4%
inhibition of growth at 20 µg/mL (Bacillus subtilis [12]): -7.68%
inhibition of growth at 50 µg/mL (Staphylococcus aureus [13]): 32.9%
inhibition of growth at 10 µg/mL (Escherichia coli [14]): -8.93%
inhibition of growth at 40 µg/mL (Bacillus subtilis [15]): 91.7%

Cc1ncc([N+](=O)[O-])n1CCOC(=O)[C@H](C)NC(=O)OCc1ccccc1
inhibition of growth at 300 µg/mL (Staphylococcus aureus [1]): 45.9%
inhibition of growth at 75 µg/mL (Escherichia coli [2]): 3.79%
inhibition of growth at 150 µg/mL (Staphylococcus aureus [3]): 22.5%
inhibition of growth at 50 µg/mL (Escherichia coli [4]): 2.22%
inhibition of growth at 75 µg/mL (Staphylococcus aureus [5]): 8.86%
inhibition of growth at 100 µg/mL (Escherichia coli [6]): 8.28%

Cc1ncc([N+](=O)[O-])n1CCOC(=O)[C@H](Cc1ccccc1)NC(=O)OCc1ccccc1
inhibition of growth at 300 µg/mL (Staphylococcus aureus [1]): 20.5%
inhibition of growth at 75 µg/mL (Escherichia coli [2]): 5.73%
inhibition of growth at 150 µg/mL (Staphylococcus aureus [3]): 6.66%
inhibition of growth at 50 µg/mL (Escherichia coli [4]): 4.44%
inhibition of growth at 75 µg/mL (Staphylococcus aureus [5]): -0.03%
inhibition of growth at 100 µg/mL (Escherichia coli [6]): 7.7%

CCn1cc(C(=O)O)c(=O)c2cnc(N3CCN(C(=O)[C@H](C)NC(=O)OCc4ccccc4)CC3)nc21
inhibition of growth at 200 µg/mL (Staphylococcus aureus [7]): 63%
inhibition of growth at 100 µg/mL (Staphylococcus aureus [8]): 55.4%
inhibition of growth at 5 µg/mL (Escherichia coli [9]): -12.1%
inhibition of growth at 10 µg/mL (Bacillus subtilis [10]): 90.3%
inhibition of growth at 2.5 µg/mL (Escherichia coli [11]): -12%
inhibition of growth at 20 µg/mL (Bacillus subtilis [12]): 5.34%
inhibition of growth at 50 µg/mL (Staphylococcus aureus [13]): 38%
inhibition of growth at 10 µg/mL (Escherichia coli [14]): 1.75%
inhibition of growth at 40 µg/mL (Bacillus subtilis [15]): 60.1%
